Measurements published in ChEMBL document CHEMBL1135728, “Bis(1H-2-indolyl)methanones as a novel class of inhibitors of the platelet-derived growth factor receptor kinase” (J Med Chem, 2002).

Legend:
[1] = target: Platelet-derived growth factor receptor (Homo sapiens, UniProt P09619+P16234); experiment: Antitumor activity measured by the inhibition of platelet-derived growth factor receptor autophosphorylation in intact Swiss 3T3 cells; format: cell-based
Summary of the method: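 Quiescent Swiss 3T3 fibroblasts moved to serum-free DMEM and exposed to compound in DMSO (final 1%) for 2 h. They were then stimulated with 100 ng/mL human recombinant PDGF-BB for 10 min at room temperature and lysed. Autophosphorylation was read by immunoblotting. Four to eight concentrations were tested across 2 orders of magnitude, and IC50 came from curve fitting over three independent experiments.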

[2] = target: Epidermal growth factor receptor (Homo sapiens, UniProt P00533); experiment: Inhibition of Epidermal growth factor receptor autophosphorylation in A431 cells; format: cell-based, A-431
Chain of Epidermal growth factor receptor (P00533 whole entry): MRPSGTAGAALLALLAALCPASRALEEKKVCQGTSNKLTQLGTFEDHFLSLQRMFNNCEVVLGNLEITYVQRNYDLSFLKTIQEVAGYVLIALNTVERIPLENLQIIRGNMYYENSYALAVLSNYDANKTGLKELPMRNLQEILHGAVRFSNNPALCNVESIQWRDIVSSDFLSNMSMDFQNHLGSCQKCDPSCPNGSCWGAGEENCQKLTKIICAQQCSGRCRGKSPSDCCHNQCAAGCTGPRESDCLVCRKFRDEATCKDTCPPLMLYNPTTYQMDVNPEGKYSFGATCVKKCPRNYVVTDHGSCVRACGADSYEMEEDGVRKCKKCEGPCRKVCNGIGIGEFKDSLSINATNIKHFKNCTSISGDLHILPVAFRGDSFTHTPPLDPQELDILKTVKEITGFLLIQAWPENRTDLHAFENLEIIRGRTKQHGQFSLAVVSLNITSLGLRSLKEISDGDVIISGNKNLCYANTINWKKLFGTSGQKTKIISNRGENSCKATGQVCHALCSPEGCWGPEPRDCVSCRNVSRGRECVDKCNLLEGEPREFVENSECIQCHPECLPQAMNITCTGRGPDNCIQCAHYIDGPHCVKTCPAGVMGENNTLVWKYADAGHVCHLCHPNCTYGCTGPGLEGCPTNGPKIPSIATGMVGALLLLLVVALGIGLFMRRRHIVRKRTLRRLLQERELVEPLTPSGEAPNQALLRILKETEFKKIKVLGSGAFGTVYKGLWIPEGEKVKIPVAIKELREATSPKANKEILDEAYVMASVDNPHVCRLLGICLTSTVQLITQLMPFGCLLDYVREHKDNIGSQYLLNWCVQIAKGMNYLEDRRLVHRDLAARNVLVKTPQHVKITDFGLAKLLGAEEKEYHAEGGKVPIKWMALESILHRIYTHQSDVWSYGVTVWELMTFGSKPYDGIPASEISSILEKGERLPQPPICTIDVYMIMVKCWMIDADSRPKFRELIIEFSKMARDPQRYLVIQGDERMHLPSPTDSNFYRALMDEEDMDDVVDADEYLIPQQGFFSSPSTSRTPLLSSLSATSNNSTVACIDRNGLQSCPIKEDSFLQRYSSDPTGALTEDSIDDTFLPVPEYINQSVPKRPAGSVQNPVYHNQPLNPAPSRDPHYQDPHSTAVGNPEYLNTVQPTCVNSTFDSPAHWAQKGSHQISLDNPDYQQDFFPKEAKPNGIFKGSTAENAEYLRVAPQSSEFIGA
Summary of the method: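 A431 cells, starved overnight in serum-free medium, were exposed to compound for 2 h and then stimulated with 100 ng/mL EGF for 10 min. Cells were extracted in lysis buffer (Hepes pH 7.5, 1% Triton), and EGFR tyrosine autophosphorylation was read by immunoblotting.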

[3] = target: Fibroblast growth factor receptor 1 (Homo sapiens, UniProt P11362); experiment: Inhibition of Fibroblast growth factor receptor 1 autophosphorylation in PAE cells; format: cell-based, Sus scrofa
Chain of Fibroblast growth factor receptor 1 (P11362 whole entry): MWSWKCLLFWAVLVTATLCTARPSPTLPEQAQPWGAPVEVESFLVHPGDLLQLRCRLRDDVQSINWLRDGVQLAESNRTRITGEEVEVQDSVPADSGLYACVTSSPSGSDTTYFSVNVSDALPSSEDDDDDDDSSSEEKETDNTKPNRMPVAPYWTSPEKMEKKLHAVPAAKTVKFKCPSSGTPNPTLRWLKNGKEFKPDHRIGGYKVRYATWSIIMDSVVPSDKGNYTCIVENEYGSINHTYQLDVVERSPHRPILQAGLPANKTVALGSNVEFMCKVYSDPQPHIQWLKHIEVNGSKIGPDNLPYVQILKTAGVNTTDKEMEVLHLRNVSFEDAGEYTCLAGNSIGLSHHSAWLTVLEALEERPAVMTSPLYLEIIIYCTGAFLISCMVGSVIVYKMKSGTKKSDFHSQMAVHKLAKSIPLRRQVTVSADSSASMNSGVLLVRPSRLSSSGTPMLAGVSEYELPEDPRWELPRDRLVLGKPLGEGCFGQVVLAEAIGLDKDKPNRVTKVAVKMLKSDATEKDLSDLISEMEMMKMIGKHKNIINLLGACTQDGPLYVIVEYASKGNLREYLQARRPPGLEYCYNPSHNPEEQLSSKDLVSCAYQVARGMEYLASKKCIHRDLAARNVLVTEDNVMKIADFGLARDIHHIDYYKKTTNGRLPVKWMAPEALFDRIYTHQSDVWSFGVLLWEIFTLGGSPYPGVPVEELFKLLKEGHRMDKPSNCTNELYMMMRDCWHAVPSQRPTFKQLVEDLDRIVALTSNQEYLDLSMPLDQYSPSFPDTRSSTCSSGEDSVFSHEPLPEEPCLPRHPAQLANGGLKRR

[4] = target: T1, Beta-adrenergic receptor kinase 1 (Homo sapiens, UniProt P25098); experiment: Inhibition of G-protein coupled receptor kinase 2 (GRK2) in vitro phosphorylation
T1 sequence (P25098 whole entry): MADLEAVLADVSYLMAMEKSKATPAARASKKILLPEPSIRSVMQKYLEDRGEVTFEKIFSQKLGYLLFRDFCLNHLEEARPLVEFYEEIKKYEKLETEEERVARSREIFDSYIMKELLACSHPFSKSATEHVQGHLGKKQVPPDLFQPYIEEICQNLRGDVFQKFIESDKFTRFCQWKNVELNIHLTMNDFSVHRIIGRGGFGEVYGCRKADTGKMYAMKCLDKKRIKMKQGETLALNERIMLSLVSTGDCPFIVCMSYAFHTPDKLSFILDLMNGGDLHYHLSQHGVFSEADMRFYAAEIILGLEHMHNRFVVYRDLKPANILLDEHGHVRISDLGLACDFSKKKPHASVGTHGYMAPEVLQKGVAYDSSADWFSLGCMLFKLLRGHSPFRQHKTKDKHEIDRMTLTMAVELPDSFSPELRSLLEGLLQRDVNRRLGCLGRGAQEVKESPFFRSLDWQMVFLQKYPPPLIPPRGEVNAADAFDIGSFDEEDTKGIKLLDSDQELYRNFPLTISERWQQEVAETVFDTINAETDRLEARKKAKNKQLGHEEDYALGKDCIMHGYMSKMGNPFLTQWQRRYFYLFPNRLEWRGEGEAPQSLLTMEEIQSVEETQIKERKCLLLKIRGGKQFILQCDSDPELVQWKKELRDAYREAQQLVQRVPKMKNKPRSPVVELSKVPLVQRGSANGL
Summary of the method: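 GRK2 was assayed in vitro using lysates of GRK2-overexpressing 293 cells as the kinase source. Rhodopsin purified from bovine rod outer segments served as substrate.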

[5] = target: Platelet-derived growth factor receptor alpha (Homo sapiens, UniProt P16234); experiment: Inhibition of Platelet-derived growth factor receptor alpha autophosphorylation in PAE cells; format: cell-based, Sus scrofa
Chain of Platelet-derived growth factor receptor alpha (P16234 whole entry): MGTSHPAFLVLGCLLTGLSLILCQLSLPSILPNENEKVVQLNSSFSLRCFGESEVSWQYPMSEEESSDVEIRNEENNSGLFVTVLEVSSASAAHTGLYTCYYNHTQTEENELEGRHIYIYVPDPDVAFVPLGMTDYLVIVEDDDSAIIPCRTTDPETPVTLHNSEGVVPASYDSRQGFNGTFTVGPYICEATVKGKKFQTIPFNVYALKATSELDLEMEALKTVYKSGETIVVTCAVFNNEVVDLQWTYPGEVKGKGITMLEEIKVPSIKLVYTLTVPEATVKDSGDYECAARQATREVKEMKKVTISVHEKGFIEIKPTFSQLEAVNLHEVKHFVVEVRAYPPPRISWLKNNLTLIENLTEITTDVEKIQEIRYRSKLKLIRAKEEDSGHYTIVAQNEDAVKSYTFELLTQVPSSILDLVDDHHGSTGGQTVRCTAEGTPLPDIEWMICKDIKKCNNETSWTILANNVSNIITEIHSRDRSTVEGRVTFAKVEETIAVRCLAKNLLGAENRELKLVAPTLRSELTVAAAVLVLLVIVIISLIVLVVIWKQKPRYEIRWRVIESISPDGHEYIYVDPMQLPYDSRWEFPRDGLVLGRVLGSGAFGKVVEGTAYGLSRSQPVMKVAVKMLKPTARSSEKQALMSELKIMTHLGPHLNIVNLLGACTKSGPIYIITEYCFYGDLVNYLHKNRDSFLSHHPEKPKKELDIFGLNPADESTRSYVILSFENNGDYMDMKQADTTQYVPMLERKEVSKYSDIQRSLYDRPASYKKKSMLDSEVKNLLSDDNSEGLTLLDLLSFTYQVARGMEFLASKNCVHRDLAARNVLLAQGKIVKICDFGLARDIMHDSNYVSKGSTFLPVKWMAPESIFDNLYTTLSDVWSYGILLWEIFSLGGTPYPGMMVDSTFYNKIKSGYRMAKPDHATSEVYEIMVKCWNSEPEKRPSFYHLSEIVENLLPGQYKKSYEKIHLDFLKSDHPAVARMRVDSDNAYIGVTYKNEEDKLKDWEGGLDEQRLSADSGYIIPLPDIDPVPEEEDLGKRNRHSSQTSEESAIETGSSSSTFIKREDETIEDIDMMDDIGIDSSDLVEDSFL
Summary of the method: (§1)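 Porcine aortic endothelial cells expressing human PDGF α- or β-receptor were used. Receptor autophosphorylation in the intact cells was read by immunoblotting.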

[6] = target: T2, Platelet-derived growth factor receptor beta (Homo sapiens, UniProt P09619); experiment: Inhibition of Platelet-derived growth factor receptor beta autophosphorylation in PAE cells; format: cell-based, Sus scrofa; summary of the method: as §1
T2 sequence (P09619 whole entry, the tested form may be a part): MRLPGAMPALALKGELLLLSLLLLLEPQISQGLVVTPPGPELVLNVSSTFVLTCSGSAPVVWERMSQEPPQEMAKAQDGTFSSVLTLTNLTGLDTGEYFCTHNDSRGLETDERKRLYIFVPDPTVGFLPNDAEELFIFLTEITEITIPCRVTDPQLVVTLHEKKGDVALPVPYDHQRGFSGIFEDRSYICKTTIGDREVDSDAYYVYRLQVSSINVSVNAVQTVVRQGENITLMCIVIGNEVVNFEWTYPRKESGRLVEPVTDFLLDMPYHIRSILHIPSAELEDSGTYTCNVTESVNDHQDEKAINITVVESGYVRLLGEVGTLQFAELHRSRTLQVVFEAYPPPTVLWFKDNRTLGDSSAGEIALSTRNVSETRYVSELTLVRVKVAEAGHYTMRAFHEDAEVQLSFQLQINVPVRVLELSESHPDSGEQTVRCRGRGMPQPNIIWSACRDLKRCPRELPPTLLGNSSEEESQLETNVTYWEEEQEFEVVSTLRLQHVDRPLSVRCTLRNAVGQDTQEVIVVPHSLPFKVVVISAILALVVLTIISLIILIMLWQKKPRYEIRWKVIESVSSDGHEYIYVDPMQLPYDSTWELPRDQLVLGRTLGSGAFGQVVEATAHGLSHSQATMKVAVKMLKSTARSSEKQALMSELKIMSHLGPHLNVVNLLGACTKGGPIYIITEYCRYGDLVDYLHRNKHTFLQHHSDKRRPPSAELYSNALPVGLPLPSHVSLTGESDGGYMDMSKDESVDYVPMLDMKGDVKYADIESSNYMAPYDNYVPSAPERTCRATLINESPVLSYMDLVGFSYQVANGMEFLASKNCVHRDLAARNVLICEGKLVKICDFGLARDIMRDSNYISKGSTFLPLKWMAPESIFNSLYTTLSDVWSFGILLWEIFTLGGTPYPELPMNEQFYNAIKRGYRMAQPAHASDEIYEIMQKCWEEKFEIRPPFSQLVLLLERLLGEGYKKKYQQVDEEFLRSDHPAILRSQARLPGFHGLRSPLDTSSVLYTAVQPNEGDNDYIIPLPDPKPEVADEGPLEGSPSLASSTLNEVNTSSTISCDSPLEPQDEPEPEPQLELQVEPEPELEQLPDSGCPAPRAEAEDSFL

[7] = target: T2, Platelet-derived growth factor receptor beta; experiment: Inhibition of Platelet-derived growth factor receptor beta kinase activity in Sf9-expressed GST-fusion protein
Summary of the method: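 A constitutively active GST fusion of the PDGFβ-receptor cytoplasmic domain was expressed in Sf9 cells. The isolated fusion protein was tested in an in vitro autophosphorylation assay at 10 µM ATP.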

[8] = target: T2, Platelet-derived growth factor receptor beta; experiment: Inhibition of purified Platelet-derived growth factor receptor beta kinase activity
Summary of the method: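 PDGFβ-receptor kinase was purified from membranes of a receptor-overexpressing cell line. Inhibition was tested in an in vitro autophosphorylation assay at 10 µM ATP.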

[9] = Inhibition of Protein kinase C isoforms epsilon and iota in vitro phosphorylation
Summary of the method: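 RGS-His6-tagged PKC isoforms were expressed transiently in COS-7 cells and purified from lysate on Ni-NTA, with imidazole elution. Reactions ran 10 min at 30 °C, and phosphocellulose-bound radioactivity was counted.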

[10] = target: T3, Protein kinase C epsilon type (Homo sapiens, UniProt Q02156); experiment: Inhibition of His-tagged Protein kinase C epsilon over-expressed in COS7 cells; format: cell-based, COS-7
T3 sequence (Q02156 whole entry): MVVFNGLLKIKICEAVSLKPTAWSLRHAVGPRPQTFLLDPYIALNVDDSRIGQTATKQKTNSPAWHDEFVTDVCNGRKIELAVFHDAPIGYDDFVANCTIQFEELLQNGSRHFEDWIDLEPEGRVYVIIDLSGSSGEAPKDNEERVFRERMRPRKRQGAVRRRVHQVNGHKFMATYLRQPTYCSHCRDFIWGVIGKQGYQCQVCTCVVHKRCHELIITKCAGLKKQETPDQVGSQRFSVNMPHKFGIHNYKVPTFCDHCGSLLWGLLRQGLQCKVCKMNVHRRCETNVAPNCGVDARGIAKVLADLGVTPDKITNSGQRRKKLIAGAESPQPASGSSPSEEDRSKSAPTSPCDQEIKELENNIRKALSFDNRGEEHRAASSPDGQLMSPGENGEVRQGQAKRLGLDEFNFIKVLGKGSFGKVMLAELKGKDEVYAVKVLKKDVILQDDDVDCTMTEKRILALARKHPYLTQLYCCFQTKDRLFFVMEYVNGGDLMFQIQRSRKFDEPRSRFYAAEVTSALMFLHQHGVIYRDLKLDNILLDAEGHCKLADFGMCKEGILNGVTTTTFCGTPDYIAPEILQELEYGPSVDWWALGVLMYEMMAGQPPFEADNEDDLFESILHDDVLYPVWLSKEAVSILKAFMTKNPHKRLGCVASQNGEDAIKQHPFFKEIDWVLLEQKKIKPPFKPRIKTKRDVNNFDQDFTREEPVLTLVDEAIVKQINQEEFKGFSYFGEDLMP
Summary of the method: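 RGS-His6-tagged PKC was transiently expressed in COS-7 cells, purified on Ni-NTA agarose and eluted with 500 mM imidazole. Reactions ran 10 min at 30 °C; phosphocellulose binding and scintillation counting gave the read-out.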

[11] = target: Proto-oncogene tyrosine-protein kinase Src (Homo sapiens, UniProt P12931); experiment: Inhibition of Src protein tyrosine kinase
Chain of Proto-oncogene tyrosine-protein kinase Src (P12931 2-536 limits assumed): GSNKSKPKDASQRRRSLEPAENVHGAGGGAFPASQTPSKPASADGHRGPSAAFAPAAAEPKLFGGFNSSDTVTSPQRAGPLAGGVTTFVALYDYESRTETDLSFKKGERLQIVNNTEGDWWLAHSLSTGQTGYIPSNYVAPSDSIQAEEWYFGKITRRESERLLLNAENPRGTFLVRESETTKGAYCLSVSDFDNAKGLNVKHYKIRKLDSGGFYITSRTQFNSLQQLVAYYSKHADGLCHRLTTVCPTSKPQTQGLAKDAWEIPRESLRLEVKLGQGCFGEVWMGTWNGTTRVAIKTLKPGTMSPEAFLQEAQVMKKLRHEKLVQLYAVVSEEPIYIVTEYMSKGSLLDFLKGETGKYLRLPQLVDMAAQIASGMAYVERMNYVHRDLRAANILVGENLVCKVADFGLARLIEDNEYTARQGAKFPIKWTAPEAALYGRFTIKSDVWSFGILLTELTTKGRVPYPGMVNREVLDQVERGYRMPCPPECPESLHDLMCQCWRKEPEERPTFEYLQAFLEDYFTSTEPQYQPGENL
Summary of the method: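 Src-dependent tyrosine phosphorylation was measured in intact src-transformed NIH3T3 fibroblasts, with immunoblot read-out.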

Row | SMILES | IC50 [1] [µM] | other results
1 | O=C(Oc1ccc2[nH]c(C(=O)c3cc4ccccc4[nH]3)cc2c1)c1ccc2ccccc2n1 | 0.4 | 
2 | CC(=O)Oc1ccccc1C(=O)Oc1ccc2[nH]c(C(=O)c3cc4ccccc4[nH]3)cc2c1 | 2.2 | 
3 | O=C(Oc1ccc2[nH]c(C(=O)c3cc4ccccc4[nH]3)cc2c1)c1cccnc1 | 1 | 
4 | Cc1ccc2[nH]c(C(=O)c3cc4ccccc4[nH]3)cc2c1 | 7.5 | 
5 | CCOc1ccc2[nH]c(C(=O)c3cc4ccccc4[nH]3)cc2c1 | 2.3 | 
6 | O=C(c1cc2ccccc2[nH]1)c1cc2cc(OCC3CCCCC3)ccc2[nH]1 | > 30 | 
7 | CCC(=O)Oc1ccc2[nH]c(C(=O)c3cc4ccccc4[nH]3)cc2c1 | 0.9 | 
8 | CC(Oc1ccc2[nH]c(C(=O)c3cc4ccccc4[nH]3)cc2c1)c1ccccc1 (stereo not drawn) | > 30 | 
9 | O=C(c1cc2ccccc2[nH]1)c1cc2cc(OC(=O)C3CCC3)ccc2[nH]1 | 9.1 | 
10 | CN(C)CCOc1ccc2[nH]c(C(=O)c3cc4ccccc4[nH]3)cc2c1 | 0.8 | 
11 | O=C(c1cc2ccccc2[nH]1)c1cc2cc(OCc3ccccc3)ccc2[nH]1 | 10 | 
12 | O=C(c1cc2ccccc2[nH]1)c1cc2cc(OC(=O)c3ccccc3Oc3ccccc3)ccc2[nH]1 | > 30 | 
13 | O=C(CCc1ccccc1)Oc1ccc2[nH]c(C(=O)c3cc4ccccc4[nH]3)cc2c1 | 1.2 | 
14 | COc1ccc2[nH]c(C(=O)c3cc4ccccc4s3)cc2c1 | 1 | 
15 | O=C(c1cc2ccccc2[nH]1)c1cc2cc(OCCN3CCOCC3)ccc2[nH]1 | 2.5 | 
16 | O=C(Oc1ccc2[nH]c(C(=O)c3cc4ccccc4[nH]3)cc2c1)c1ccc(-c2ccccc2)cc1 | 1.7 | 
17 | COc1cccc(CC(=O)Oc2ccc3[nH]c(C(=O)c4cc5ccccc5[nH]4)cc3c2)c1 | 1 | 
18 | CCCC(=O)Oc1ccc2[nH]c(C(=O)c3cc4ccccc4[nH]3)cc2c1 | 1.1 | 
19 | CCOc1ccc(C(=O)Oc2ccc3[nH]c(C(=O)c4cc5ccccc5[nH]4)cc3c2)cc1 | 1.3 | 
20 | COc1ccc(C(=O)Oc2ccc3[nH]c(C(=O)c4cc5ccccc5[nH]4)cc3c2)cc1 | 3.2 | 
21 | CN(C)CCCOc1ccc2[nH]c(C(=O)c3cc4ccccc4[nH]3)cc2c1 | 3.2 | 
22 | O=C(c1cc2ccccc2[nH]1)c1cc2cc(OC(=O)c3ccccc3Cl)ccc2[nH]1 | 4.6 | 
23 | O=C(Cc1cccs1)Oc1ccc2[nH]c(C(=O)c3cc4ccccc4[nH]3)cc2c1 | 0.8 | 

Now from value to molecule, other results behind:

Row | IC50 [1] [µM] | SMILES | other results
24 | > 30 | O=C(c1cc2ccccc2[nH]1)c1cc2cc(OC(=O)c3ccccc3C(=O)c3ccccc3)ccc2[nH]1 | 
25 | 10 | COc1ccc2[nH]c(C(=O)c3cc4cc(OC)ccc4[nH]3)cc2c1 | 
26 | 0.9 | CC(=O)OC(C(=O)Oc1ccc2[nH]c(C(=O)c3cc4ccccc4[nH]3)cc2c1)c1ccccc1 (stereo not drawn) | 
27 | > 30 | COc1cccc2cc(C(=O)c3cc4ccccc4[nH]3)[nH]c12 | 
28 | 5 | O=C(c1cc2ccccc2[nH]1)c1cc2cc(OCCCCI)ccc2[nH]1 | 
29 | 4.1 | COc1cc(C(=O)Oc2ccc3[nH]c(C(=O)c4cc5ccccc5[nH]4)cc3c2)cc(OC)c1OC | 
30 | > 30 | O=C(c1cc2ccccc2[nH]1)c1cc2cc(OC(=O)C(c3ccccc3)c3ccccc3)ccc2[nH]1 | 
31 | 0.8 | O=C(c1cc2ccccc2[nH]1)c1cc2cc(OCCN3CCCCC3)ccc2[nH]1 | 
32 | 0.9 | O=C(Oc1ccc2[nH]c(C(=O)c3cc4ccccc4[nH]3)cc2c1)c1ccc([N+](=O)[O-])cc1 | 
33 | 0.2 | COCC(=O)Oc1ccc2[nH]c(C(=O)c3cc4ccccc4[nH]3)cc2c1 | IC50 [2]: > 30 µM; IC50 [3]: > 10 µM; IC50 [4]: > 100 µM; IC50 [5]: 0.3 µM; IC50 [6]: 0.1 µM; IC50 [7]: 4.2 µM; IC50 [8]: 0.02 µM; IC50 [9]: 20.4 µM; IC50 [10]: > 100 µM; IC50 [11]: > 30 µM
34 | 0.3 | COc1ccc2cc(C(=O)c3cc4ccccc4[nH]3)[nH]c2c1 | 
35 | 9.1 | O=C(c1cc2ccccc2[nH]1)c1cc2cc(OC(=O)C3CC3)ccc2[nH]1 | 
36 | 0.8 | O=C(Oc1ccc2[nH]c(C(=O)c3cc4ccccc4[nH]3)cc2c1)c1ccccc1 | 
37 | > 30 | O=C(c1cc2ccccc2s1)c1cc2ccccc2s1 | 
38 | 0.6 | O=C(c1cc2ccccc2[nH]1)c1cc2cc(OC(=O)c3ccco3)ccc2[nH]1 | 
39 | > 20 | O=C(c1cc2ccccc2[nH]1)c1cc2cc(OCCCCCI)ccc2[nH]1 | 
40 | 3.4 | O=C(/C=C/c1ccccc1)Oc1ccc2[nH]c(C(=O)c3cc4ccccc4[nH]3)cc2c1 | 
41 | 0.3 | COc1ccc2[nH]c(C(=O)c3cc4ccccc4[nH]3)cc2c1 | 
42 | 4 | COc1ccc2[nH]c(C(=O)c3cc4ccccc4o3)cc2c1 | 
43 | 0.2 | O=C(c1cc2ccccc2[nH]1)c1cc2cc(O)ccc2[nH]1 | IC50 [2]: > 30 µM; IC50 [3]: > 10 µM; IC50 [5]: 1 µM; IC50 [6]: 0.2 µM; IC50 [7]: 0.6 µM; IC50 [8]: 0.09 µM; IC50 [9]: > 100 µM; IC50 [10]: > 30 µM; IC50 [11]: > 30 µM
44 | > 30 | O=C(Oc1ccc2[nH]c(C(=O)c3cc4ccccc4[nH]3)cc2c1)c1cccc(Oc2ccccc2)c1 | 
